Legend:
HDAC7 = molecular target: T1, HDAC7 (Homo sapiens, UniProt Q8WUI4); assay: HDACs selectivity assay; type: biochemical
T1 sequence (Q8WUI4 1-952): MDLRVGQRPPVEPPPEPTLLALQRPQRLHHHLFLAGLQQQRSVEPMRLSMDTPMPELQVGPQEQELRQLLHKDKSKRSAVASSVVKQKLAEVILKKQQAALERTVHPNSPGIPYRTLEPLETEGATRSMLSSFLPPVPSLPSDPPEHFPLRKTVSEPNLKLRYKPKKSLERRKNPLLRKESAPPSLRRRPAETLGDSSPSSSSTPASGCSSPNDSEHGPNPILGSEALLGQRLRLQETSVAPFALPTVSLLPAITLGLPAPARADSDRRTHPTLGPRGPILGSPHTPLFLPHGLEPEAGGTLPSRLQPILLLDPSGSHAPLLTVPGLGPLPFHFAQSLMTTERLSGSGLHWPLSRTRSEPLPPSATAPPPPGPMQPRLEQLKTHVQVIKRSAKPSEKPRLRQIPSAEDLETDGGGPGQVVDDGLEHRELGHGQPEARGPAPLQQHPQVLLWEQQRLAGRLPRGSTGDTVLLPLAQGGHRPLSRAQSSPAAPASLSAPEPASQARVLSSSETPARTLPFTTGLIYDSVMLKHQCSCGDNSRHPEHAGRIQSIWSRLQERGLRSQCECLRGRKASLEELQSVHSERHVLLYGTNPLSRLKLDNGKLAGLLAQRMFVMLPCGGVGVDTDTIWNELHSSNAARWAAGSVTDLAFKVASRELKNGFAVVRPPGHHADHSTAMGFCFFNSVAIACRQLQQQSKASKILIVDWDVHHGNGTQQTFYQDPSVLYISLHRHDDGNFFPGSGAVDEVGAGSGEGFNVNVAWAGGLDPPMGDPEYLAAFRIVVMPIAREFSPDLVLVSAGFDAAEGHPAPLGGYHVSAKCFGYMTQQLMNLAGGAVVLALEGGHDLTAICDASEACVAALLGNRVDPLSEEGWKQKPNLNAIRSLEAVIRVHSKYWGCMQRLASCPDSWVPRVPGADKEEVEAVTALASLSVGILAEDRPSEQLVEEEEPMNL
Summary of the method: (§1)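 Enzyme selectivity panel was run by an outside contract lab to its standard assay protocols. IC50 values came from dose–response fitting of the data points. Each experiment was done independently at least three times.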

SIRT5 (residues 34–302) = molecular target: T2, SIRT5 (residues 34–302) (Homo sapiens, UniProt Q9NXA8); assay: Selectivity FDL deacetylation assay; type: biochemical
T2 sequence (Q9NXA8 34-302): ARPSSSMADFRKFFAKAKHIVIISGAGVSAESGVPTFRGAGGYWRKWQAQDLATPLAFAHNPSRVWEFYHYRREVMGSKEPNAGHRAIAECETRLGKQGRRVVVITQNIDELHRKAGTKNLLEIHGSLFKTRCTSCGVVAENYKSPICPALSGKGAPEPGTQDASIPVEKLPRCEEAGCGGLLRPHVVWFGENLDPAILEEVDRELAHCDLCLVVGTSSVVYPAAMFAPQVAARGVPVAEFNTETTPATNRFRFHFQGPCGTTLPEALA

SIRT6 [1] = molecular target: T3, SIRT6 (Homo sapiens, UniProt Q8N6T7); assay: HPLC assay of SIRT6 deacetylation on H3K9Ac; type: biochemical; settings: 50 μmol/L JYQ-42, H3K9Ac peptide
T3 sequence (Q8N6T7 whole entry): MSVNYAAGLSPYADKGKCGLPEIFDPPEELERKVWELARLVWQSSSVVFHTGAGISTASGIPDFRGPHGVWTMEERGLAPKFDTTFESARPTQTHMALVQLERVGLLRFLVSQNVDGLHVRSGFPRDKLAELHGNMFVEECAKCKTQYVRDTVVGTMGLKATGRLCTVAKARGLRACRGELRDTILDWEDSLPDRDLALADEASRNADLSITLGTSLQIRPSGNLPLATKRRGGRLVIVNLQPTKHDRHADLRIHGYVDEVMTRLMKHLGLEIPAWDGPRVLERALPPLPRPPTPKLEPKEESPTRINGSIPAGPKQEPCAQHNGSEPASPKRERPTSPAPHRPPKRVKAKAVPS

HDAC4 = HDAC4 (Homo sapiens, UniProt P56524); assay: HDACs selectivity assay; type: biochemical
Sequence of HDAC4 (P56524 whole entry): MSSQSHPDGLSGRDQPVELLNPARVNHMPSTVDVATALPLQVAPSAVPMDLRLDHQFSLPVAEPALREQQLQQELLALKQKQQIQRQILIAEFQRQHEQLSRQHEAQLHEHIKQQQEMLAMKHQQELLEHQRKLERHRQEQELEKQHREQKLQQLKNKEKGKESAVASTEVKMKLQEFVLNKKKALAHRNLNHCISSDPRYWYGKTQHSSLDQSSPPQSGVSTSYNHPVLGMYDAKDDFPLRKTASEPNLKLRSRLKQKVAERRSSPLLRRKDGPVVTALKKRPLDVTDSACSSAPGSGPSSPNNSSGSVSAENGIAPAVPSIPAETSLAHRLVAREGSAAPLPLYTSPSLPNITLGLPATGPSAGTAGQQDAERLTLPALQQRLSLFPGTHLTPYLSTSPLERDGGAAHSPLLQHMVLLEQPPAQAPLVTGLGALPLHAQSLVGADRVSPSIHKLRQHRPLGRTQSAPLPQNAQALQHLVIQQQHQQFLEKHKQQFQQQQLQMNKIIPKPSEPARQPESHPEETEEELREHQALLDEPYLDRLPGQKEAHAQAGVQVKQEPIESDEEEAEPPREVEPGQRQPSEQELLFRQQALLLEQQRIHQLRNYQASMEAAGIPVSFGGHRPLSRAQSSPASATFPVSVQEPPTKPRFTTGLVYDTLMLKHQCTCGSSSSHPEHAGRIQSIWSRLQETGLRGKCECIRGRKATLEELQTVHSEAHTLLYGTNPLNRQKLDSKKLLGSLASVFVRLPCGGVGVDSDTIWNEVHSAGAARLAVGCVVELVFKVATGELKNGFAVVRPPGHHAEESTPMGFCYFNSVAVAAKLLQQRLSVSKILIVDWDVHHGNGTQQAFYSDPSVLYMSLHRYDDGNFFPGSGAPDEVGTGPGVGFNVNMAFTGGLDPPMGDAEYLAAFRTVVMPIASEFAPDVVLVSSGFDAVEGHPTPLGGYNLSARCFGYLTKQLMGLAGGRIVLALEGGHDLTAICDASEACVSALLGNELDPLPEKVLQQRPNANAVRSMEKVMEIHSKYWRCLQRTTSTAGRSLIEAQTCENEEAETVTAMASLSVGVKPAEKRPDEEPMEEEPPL
Summary of the method: as §1

BXPC-3 cells [2] = assay: Migration assay with xCELLigence RTCA-DP; type: cell-based; settings: 5, 10, 20 μmol/L, effect even at 5 μmol/L
SIRT6 [3] = molecular target: T3, SIRT6; assay: In vitro nucleosome deacetylation assay; type: biochemical; settings: Western blot
Summary of the method: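 Nucleosomes were isolated from HeLa cells and deacetylated in vitro by SIRT6 in the presence of NAD+. H3K9Ac and H3K18Ac were detected by Western blot.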

HDAC11 = molecular target: T4, HDAC11 (Homo sapiens, UniProt Q96DB2); assay: HDACs selectivity assay; type: biochemical
T4 sequence (Q96DB2 1-347): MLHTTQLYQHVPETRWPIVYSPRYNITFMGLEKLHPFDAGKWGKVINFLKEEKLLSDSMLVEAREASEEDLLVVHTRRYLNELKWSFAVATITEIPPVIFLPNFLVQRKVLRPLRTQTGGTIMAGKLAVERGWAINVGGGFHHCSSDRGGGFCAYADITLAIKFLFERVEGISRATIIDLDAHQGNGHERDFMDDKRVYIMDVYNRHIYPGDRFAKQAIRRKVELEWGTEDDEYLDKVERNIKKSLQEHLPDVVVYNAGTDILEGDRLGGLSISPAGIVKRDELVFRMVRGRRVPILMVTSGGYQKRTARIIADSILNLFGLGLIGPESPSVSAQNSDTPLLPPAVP
Summary of the method: as §1

SIRT6 [4] = molecular target: T3, SIRT6; assay: Fluor de Lys; type: biochemical
Summary of the method: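 Recombinant SIRT6 was expressed in E. coli BL21 in LB with 100 μg/mL ampicillin at 37 °C. Expression was induced with 0.5 mmol/L IPTG at OD600 0.8, then grown 18 h at 16 °C and purified by an earlier method.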

BXPC-3 cells [5] = assay: Migration assay by wound healing; type: cell-based; settings: for relative migration rate (wound healing): control ~0.60
SIRT2 = molecular target: T5, SIRT2 (Homo sapiens, UniProt Q8IXJ6); assay: HDACs selectivity assay; type: biochemical
T5 sequence (Q8IXJ6 1-389): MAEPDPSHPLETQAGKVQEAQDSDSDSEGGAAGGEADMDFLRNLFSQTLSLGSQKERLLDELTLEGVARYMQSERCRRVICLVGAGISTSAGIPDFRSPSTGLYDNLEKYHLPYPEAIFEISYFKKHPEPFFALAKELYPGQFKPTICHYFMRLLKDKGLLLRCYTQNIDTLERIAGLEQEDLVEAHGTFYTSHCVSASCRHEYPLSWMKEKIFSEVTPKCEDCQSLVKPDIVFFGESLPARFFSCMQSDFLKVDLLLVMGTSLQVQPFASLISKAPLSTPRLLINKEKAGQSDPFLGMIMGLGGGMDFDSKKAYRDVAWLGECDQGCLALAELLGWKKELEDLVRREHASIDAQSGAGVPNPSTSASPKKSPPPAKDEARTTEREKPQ

MiaPaCa-2 cells = assay: Migration assay with xCELLigence RTCA-DP; type: cell-based; settings: effect even at 5 μmol/L

IC50 (HDAC7): > 100 µM | IC50 (SIRT5 (residues 34–302)): > 100 µM | amount of H3K9-free lysine peptides by HPLC (SIRT6 [1]): decreased prominently | IC50 (HDAC4): > 100 µM | inhibition of SIRT6 deacetylase activity on nucleosomes (SIRT6 [3]; 1 μmol/L): completely/totally inhibited | IC50 (HDAC11): > 100 µM | IC50 (SIRT6 [4]): 2.33 ± 0.17 µM | inhibition ratio at 50 μmol/L (SIRT6 [4]; FDL assay, substrate Ac-RHKK-Ac-AMC, 50 μmol/L compound): 85.3% | Effect (SIRT6 [4]; SIRT6 (Table 2)): Inhibition | IC50 (SIRT2): 87.2 ± 1.1 µM | inhibition ratio at 50 μmol/L (SIRT2) (SIRT2; 50 μmol/L): 38.6% | SIRT2 IC50 relative to that of SIRT6 (SIRT2; IC50 SIRT2 / IC50 SIRT6): approximately 37 fold | Effect (SIRT2; SIRT2): Inhibition
Structure (SMILES): Nc1nonc1-n1cc(C(=O)N/N=C/c2cc(Cl)cc(C(F)(F)F)c2)nn1 [JYQ-42]
migration of pancreatic cancer cells (RTCA cell index) (BXPC-3 cells [2]): dramatically attenuated | inhibition of SIRT6 deacetylase activity on nucleosomes (SIRT6 [3]; 0.5 μmol/L): inhibit the deacetylase activity of SIRT6 significantly | relative migration rate (wound healing) (BXPC-3 cells [5]; BXPC-3, 10 μmol/L JYQ-42, 24 h): ~ 0.3 | relative migration rate (wound healing) (BXPC-3 cells [5]; BXPC-3, 20 μmol/L JYQ-42, 24 h): ~ 0.24 | relative migration rate (wound healing) (BXPC-3 cells [5]; BXPC-3, 40 μmol/L JYQ-42, 24 h): ~ 0.10 | migration with ADPr co-treatment (wound healing) (BXPC-3 cells [5]; BXPC-3, 40 μmol/L JYQ-42 in the presence of 0.5 mmol/L ADPr): no influence on the migration | migration of pancreatic cancer cells (RTCA cell index) (MiaPaCa-2 cells): dramatically attenuated

Reference: article PMC8897208 (Acta Pharmaceutica Sinica. B, 2021)
